Values after ≈ are worked out from the molar mass of the structure shown. Active and inactive are the calls of the source. The calls are words filed in the database; no cut-off is given here.

For experiment [1], the system named is Helicoverpa armigera. Description: Antifeedant activity against Helicoverpa armigera fed on compound-treated artificial diet assessed as inhibition of consumption at 100 ppm after 3 days relative to control. Format: functional. As to conditions: 72 h.
The test system of experiment [2] is Helicoverpa armigera. Description: Antifeedant activity against third-instar larva of Helicoverpa armigera assessed as growth inhibition after 7 days by dietary assay. Format: functional, organism-based.
In experiment [3] the test system is Helicoverpa armigera. Description: Antifeedant activity against Helicoverpa armigera fed on compound-treated artificial diet assessed as growth inhibition at 50 to 100 ppm after 3 days relative to control. Type of experiment: functional.
Experiment [4] has as its system Helicoverpa armigera. Description: Antifeedant activity against neonate larva of Helicoverpa armigera assessed as growth inhibition after 7 days by dietary assay. Format: functional, organism-based. Particulars: for EC95: Helicoverpa armigera, feed or water, 168 h. In a few lines: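 Two 24-h-old neonates were placed per cup on 1 g fresh-weight treated artificial diet. Cups were held in a tray lined with moist filter paper at 27±2 °C under 16:8 LD. Growth was taken from larval weight after 7 d as % of control, with mortality recorded. Forty larvae were used per concentration. EC50 was obtained by regression analysis.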

Experiment [5] deals with Helicoverpa armigera. The experiment can be described thus: Antifeedant activity against pre-starved third-instar larva of Helicoverpa armigera after 6 hr by choice feeding assay. Format: functional. The gist of the method: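 H. armigera from lab culture on artificial diet, 27±1 °C, 16:8 LD. Single 2–10-h-old third instar, starved 4 h, in 9-cm Petri dish. Two preweighed diet cubes with compound (25–100 ppm) alternated with two control cubes. Consumption per cube measured after 6 h. 10 replicates per concentration. Deterrence index = (C − T)/(C + T) × 100.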

The subject of experiment [6] is Helicoverpa armigera. Description: Antifeedant activity against fourth-instar larva of Helicoverpa armigera assessed as relative consumption rate ratio per unit weight per day at 5 ppm applied topically measured after 3 days (reference value: 3.85 +/- 0.9). Type of experiment: functional.
The test system of experiment [7] is Helicoverpa armigera. The experiment can be described thus: Antifeedant activity against third-instar larva of Helicoverpa armigera assessed as decrease in food consumption at 2 to 10 ug/larva applied topically measured after 7 days relative to control. Format: functional, organism-based. The gist of the method: (§1)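 Larvae were dosed topically at 2-10 µg/larva in 0.5 µL acetone on the dorsal terga, with acetone-only controls. They were then fed untreated artificial diet, and diet consumption and weight gain were compared with controls over 7 d.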

For experiment [8], the system named is Helicoverpa armigera. The experiment can be described thus: Antifeedant activity against fourth-instar larva of Helicoverpa armigera assessed as relative growth rate ratio per unit weight per day at 10 ppm applied topically measured after 3 days (reference value: 0.8 +/- 0.03). Format: functional.
The test system of experiment [9] is Helicoverpa armigera. Description: Antifeedant activity against fourth-instar larva of Helicoverpa armigera fed on compound treated artificial diet assessed as relative growth rate ratio per unit weight per day at 50 ppm after 3 days (reference value: 0.8 +/- 0.03). Format: functional.
The subject of experiment [10] is Helicoverpa armigera. The experiment can be described thus: Antifeedant activity against fourth-instar larva of Helicoverpa armigera assessed as relative growth rate ratio per unit weight per day at 5 ppm applied topically measured after 3 days (reference value: 0.8 +/- 0.03). Type of experiment: functional.
The subject of experiment [11] is Helicoverpa armigera. Description: Antifeedant activity against fourth-instar larva of Helicoverpa armigera assessed as efficiency of conversion of ingested food at 5 ppm applied topically measured after 3 days (reference value: 20.3 +/- 2.7%). Type of experiment: functional, Instar larval stage.
Experiment [12] concerns Helicoverpa armigera. The experiment can be described thus: Antifeedant activity against fourth-instar larva of Helicoverpa armigera fed on compound treated artificial diet assessed as relative growth rate ratio per unit weight per day at 100 ppm after 3 days (reference value: 0.8 +/- 0.03). Type of experiment: functional.
In experiment [13] the test system is Helicoverpa armigera. The experiment can be described thus: Antifeedant activity against pre-starved third-instar larva of Helicoverpa armigera assessed as decrease in feeding after 6 hr by choice feeding assay relative to control. Type of experiment: functional, organism-based. In a few lines: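 Diet choice test in 9-cm Petri dishes: two preweighed cubes of diet with compound (25-100 ppm) alternated with two control cubes. A single 2- to 10-h-old third instar, pre-starved 4 h, was placed centrally. Consumption of each cube was weighed after 6 h, with 10 replicates per concentration. Deterrence index = (C − T)/(C + T) × 100.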

The subject of experiment [14] is Helicoverpa armigera. Description: Antifeedant activity against fourth-instar larva of Helicoverpa armigera fed on compound treated artificial diet assessed as efficiency of conversion of ingested food at 100 ppm after 3 days (reference value: 20.3 +/- 2.7%). Type of experiment: functional, Instar larval stage.
Experiment [15] concerns Helicoverpa armigera. The experiment can be described thus: Antifeedant activity against fourth-instar larva of Helicoverpa armigera fed on compound treated artificial diet assessed as relative consumption rate ratio per unit weight per day at 50 ppm after 3 days (reference value: 3.85 +/- 0.9). Format: functional.
Experiment [16] relates to Helicoverpa armigera. Description: Antifeedant activity against fourth-instar larva of Helicoverpa armigera assessed as efficiency of conversion of ingested food at 10 ppm applied topically measured after 3 days (reference value: 20.3 +/- 2.7%). Format: functional, Instar larval stage.
Experiment [17] concerns Helicoverpa armigera. The experiment can be described thus: Antifeedant activity against third-instar larva of Helicoverpa armigera assessed as decrease in weight gain at 2 to 10 ug/larva applied topically measured after 7 days relative to control. Format: functional, organism-based. In a few lines: as §1
Experiment [18] has as its system Helicoverpa armigera. Description: Antifeedant activity against fourth-instar larva of Helicoverpa armigera assessed as relative consumption rate ratio per unit weight per day at 10 ppm applied topically measured after 3 days (reference value: 3.85 +/- 0.9). Format: functional.
Experiment [19] relates to Helicoverpa armigera. The experiment can be described thus: Antifeedant activity against fourth-instar larva of Helicoverpa armigera fed on compound treated artificial diet assessed as efficiency of conversion of ingested food at 50 ppm after 3 days (reference value: 20.3 +/- 2.7%). Type of experiment: functional, Instar larval stage.
In experiment [20] the test system is Helicoverpa armigera. The experiment can be described thus: Antifeedant activity against fourth-instar larva of Helicoverpa armigera fed on compound treated artificial diet assessed as relative consumption rate ratio per unit weight per day at 100 ppm after 3 days (reference value: 3.85 +/- 0.9). Type of experiment: functional.
In experiment [21] the test system is Helicoverpa armigera. The experiment can be described thus: Antifeedant activity against neonate larva of Helicoverpa armigera assessed as decrease in consumption of diet after 7 days by dietary assay. Format: functional.

The inhibition is the change of the read-out against control, counted positive when it falls. One may read the EC95 as the concentration at which the effect reaches the 95% level. Consider `C/C=C(\C)C(=O)O[C@H]1C[C@@H](OC(C)=O)[C@@]2(C(=O)OC)CO[C@H]3[C@@H](O)[C@@](C)([C@]45O[C@@]4(C)[C@@H]4C[C@H]5O[C@@H]5OC=C[C@@]54O)[C@H]4[C@]1(CO[C@]4(O)C(=O)OC)[C@@H]32` [AZADIRACHTIN A], for which the inhibition at 100 ppm in the experiment with Helicoverpa armigera [1] was ≤ 76%. The EC50 in the experiment on Helicoverpa armigera [2] amounted to 0.4 ppm. Further, in the experiment on Helicoverpa armigera [3], the growth inhibition (GI) is ≤ 75%. Besides, in the experiment on Helicoverpa armigera [4], the EC50 came to 0.26 ppm and the 95% effect concentration (EC95) was determined as 1.46 µg/mL (≈ 2.03 µM).

Regarding `C=C1[C@@H]([C@@]2(C)[C@@H](OC(C)=O)CC(=O)O[C@](C)(COC(C)=O)[C@@H]2C(=O)OC)[C@@H](OC=O)[C@H](OC(=O)[C@H](O)[C@H](C)CC)[C@@]2(C)[C@H](c3ccoc3)CC(=O)[C@]12O` [PRIEURIANIN], the DI50 with Helicoverpa armigera [5] is 91.4 ppm. Also, the Ratio is given as 3.74 in the experiment on Helicoverpa armigera [6]; 0.82 with Helicoverpa armigera [8]; 0.41 in the experiment on Helicoverpa armigera [9]; 0.83 in the experiment on Helicoverpa armigera [10]; 0.32 in the experiment on Helicoverpa armigera [12]; 2.04 in the experiment with Helicoverpa armigera [15]. For the same molecule, the Ratio in the experiment on Helicoverpa armigera [18] is 3.79; with Helicoverpa armigera [20], 1.63. Besides, the outcome in the experiment with Helicoverpa armigera [7] and in the experiment on Helicoverpa armigera [17] was inactive. In addition, the inhibition at 100 ppm in the experiment on Helicoverpa armigera [1] is 57.7%. Further, the Activity is on record as 22.1% with Helicoverpa armigera [11], 19.8% in the experiment on Helicoverpa armigera [14], 21.6% in the experiment with Helicoverpa armigera [16] and 20% in the experiment with Helicoverpa armigera [19]. In addition, in the experiment with Helicoverpa armigera [13], the outcome was Active. Also, the results for the EC50 in the experiment with Helicoverpa armigera [2] and in the experiment on Helicoverpa armigera [4] were 92.2 ppm and 18.8 ppm, respectively. Further, the “growth inhibition (GI)” value with Helicoverpa armigera [3] came out at 60%. Moreover, the EC95 with Helicoverpa armigera [4] came out at 169 µg/mL (≈ 226 µM).

Turning to `C=C1[C@@H]([C@@]2(C)[C@@H](OC(C)=O)CC(=O)O[C@](C)(COC(C)=O)[C@@H]2CC(=O)OC)[C@@H](OC=O)[C@H](OC(=O)[C@H](O)[C@H](C)CC)[C@]2(C)[C@@H](c3ccoc3)C[C@H]3O[C@]132`, the Ratio with Helicoverpa armigera [6] stood at 3.48; with Helicoverpa armigera [8], 0.87; in the experiment on Helicoverpa armigera [9], 0.36; in the experiment with Helicoverpa armigera [10], 0.88; with Helicoverpa armigera [12], 0.28; in the experiment on Helicoverpa armigera [15], 1.38. Also, the figures for the Ratio in the experiment on Helicoverpa armigera [18] and in the experiment on Helicoverpa armigera [20] were 3.36 and 1.06, respectively. Besides, the outcome in the experiment with Helicoverpa armigera [7] and in the experiment with Helicoverpa armigera [17] was inactive. Moreover, in the experiment with Helicoverpa armigera [1], the inhibition at 100 ppm is 69.1%. The Activity was 25.2% in the experiment on Helicoverpa armigera [11]; 26.4% with Helicoverpa armigera [14]; 25.9% in the experiment with Helicoverpa armigera [16]; 26.2% in the experiment with Helicoverpa armigera [19]; “Dose-dependent effect” in the experiment on Helicoverpa armigera [21]; 50.2% in the experiment with Helicoverpa armigera [21] (record 2). For the same molecule, in the experiment on Helicoverpa armigera [13], the result was Active. The EC50 in the experiment with Helicoverpa armigera [2] was 55.7 ppm; in the experiment with Helicoverpa armigera [4], 3.2 ppm. The “growth inhibition (GI)” value with Helicoverpa armigera [3] is recorded as 60%. Moreover, the EC95 in the experiment on Helicoverpa armigera [4] is 30.6 µg/mL (≈ 41 µM).

As for `C=C1[C@@H]([C@@]2(C)[C@@H](OC(C)=O)CC(=O)O[C@](C)(COC(C)=O)[C@@H]2CC(=O)OC)[C@@H](OC=O)[C@H](OC(=O)[C@H](OC(C)=O)[C@H](C)CC)[C@]2(C)[C@@H](c3ccoc3)C[C@H]3O[C@]132`, the DI50 with Helicoverpa armigera [5] turned out to be 48.3 ppm. The Ratio with Helicoverpa armigera [6] is listed as 3.74; in the experiment with Helicoverpa armigera [8] it was 0.8; with Helicoverpa armigera [9], 0.35; in the experiment with Helicoverpa armigera [10], 0.85; in the experiment with Helicoverpa armigera [12] it was 0.2; with Helicoverpa armigera [15] it was 1.74. Moreover, the figures for the Ratio in the experiment with Helicoverpa armigera [18] and in the experiment on Helicoverpa armigera [20] were 3.78 and 1.08, respectively. For the same molecule, the outcome in the experiment on Helicoverpa armigera [7] and in the experiment with Helicoverpa armigera [17] was inactive. The inhibition at 100 ppm with Helicoverpa armigera [1] was determined as 72.8%. Besides, the Activity with Helicoverpa armigera [11] is 22.1%; with Helicoverpa armigera [14] it was 19%; in the experiment on Helicoverpa armigera [16], 21.3%; in the experiment on Helicoverpa armigera [19], 20.1%; with Helicoverpa armigera [21], “Dose-dependent effect”; in the experiment with Helicoverpa armigera [21] (record 2), 50.2%. Also, the result in the experiment on Helicoverpa armigera [13] was Active. Also, the EC50 came to 45.7 ppm in the experiment on Helicoverpa armigera [2] and 2.6 ppm in the experiment with Helicoverpa armigera [4]. In addition, the “growth inhibition (GI)” value in the experiment on Helicoverpa armigera [3] worked out at 60%. The EC95 with Helicoverpa armigera [4] is 30.8 µg/mL (≈ 39 µM).

For the origin of these results see ChEMBL document CHEMBL3046748, “Antifeedant effects of the limonoids from Entandrophragma candolei (Meliaceae) on the gram pod borer, Helicoverpa armigera (Lepidoptera: Noctuidae)” (J Agric Food Chem, 2003).
